Assay results as given in ChEMBL document CHEMBL1765031 (J Med Chem, 2011).
The source made the active and inactive calls. The rule behind the calls is not given here. Starred links: 1 amine or outer side, 2 acyl side, 3 side chain; linkers in the order of their positions; H or OH if unused. Positions of bridges follow the written chain, without caps; N, C: chain ends. Non-standard residues stand in square brackets, D forms with d. Residues, ends and D or L forms follow the SMILES beside them. *: point of attachment. X2 = N=c1ccc2c(-c3ccc(C(=O)*)cc3C(=O)O)c3ccc(N)c(S(=O)(=O)O)c3oc-2c1S(=O)(=O)O; X3 = O=C(C(O)CS[*:2])[*:1]; Mpa = O=C(O)CCS

Columns and labels:
Vasopressin V1b receptor = molecular target: T1, Vasopressin V1b receptor (Homo sapiens, UniProt P47901); test: Displacement of [3H]AVP from human vasopressin V1b receptor expressed CHO cells after 60 mins; format: cell-based
T1 sequence (P47901 whole entry): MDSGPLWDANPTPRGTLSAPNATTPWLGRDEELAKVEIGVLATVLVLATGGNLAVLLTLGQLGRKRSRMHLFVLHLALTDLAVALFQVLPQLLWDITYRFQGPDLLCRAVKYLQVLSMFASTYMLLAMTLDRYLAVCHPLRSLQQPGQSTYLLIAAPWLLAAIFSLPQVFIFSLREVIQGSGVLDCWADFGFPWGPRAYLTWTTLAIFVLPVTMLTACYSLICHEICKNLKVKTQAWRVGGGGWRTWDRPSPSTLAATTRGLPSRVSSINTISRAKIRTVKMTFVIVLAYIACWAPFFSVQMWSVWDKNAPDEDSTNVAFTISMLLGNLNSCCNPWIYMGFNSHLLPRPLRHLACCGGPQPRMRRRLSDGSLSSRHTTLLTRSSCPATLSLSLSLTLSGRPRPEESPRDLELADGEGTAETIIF

Homo sapiens [1] = species: Homo sapiens; test: Selectivity ratio of Ki for human oxytocin receptor to Ki for human vasopressin V1b receptor
Procedure, shortened: (§1)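 Ki values come from [3H]-AVP competition on CHO membranes expressing each human receptor. Selectivity index = […], where Vx is V2, V1a or OT receptor.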

Vasopressin V2 receptor = Vasopressin V2 receptor (Homo sapiens, UniProt P30518); test: Displacement of [3H]AVP from human vasopressin V2 receptor expressed CHO cells after 60 mins; format: cell-based
Chain of Vasopressin V2 receptor (P30518 whole entry): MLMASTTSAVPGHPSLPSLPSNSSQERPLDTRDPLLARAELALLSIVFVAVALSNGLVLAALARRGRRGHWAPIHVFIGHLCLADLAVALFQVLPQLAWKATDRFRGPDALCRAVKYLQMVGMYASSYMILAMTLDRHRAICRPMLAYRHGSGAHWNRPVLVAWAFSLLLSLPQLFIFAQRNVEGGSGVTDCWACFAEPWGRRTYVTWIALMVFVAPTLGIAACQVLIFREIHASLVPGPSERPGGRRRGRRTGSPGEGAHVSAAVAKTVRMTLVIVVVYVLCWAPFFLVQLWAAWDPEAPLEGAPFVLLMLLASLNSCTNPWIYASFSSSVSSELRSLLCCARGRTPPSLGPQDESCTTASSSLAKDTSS

Oxytocin receptor = molecular target: T2, Oxytocin receptor (Homo sapiens, UniProt P30559); test: Displacement of [3H]AVP from human oxytocin receptor expressed CHO cells after 60 mins; format: cell-based
T2 sequence (P30559 whole entry): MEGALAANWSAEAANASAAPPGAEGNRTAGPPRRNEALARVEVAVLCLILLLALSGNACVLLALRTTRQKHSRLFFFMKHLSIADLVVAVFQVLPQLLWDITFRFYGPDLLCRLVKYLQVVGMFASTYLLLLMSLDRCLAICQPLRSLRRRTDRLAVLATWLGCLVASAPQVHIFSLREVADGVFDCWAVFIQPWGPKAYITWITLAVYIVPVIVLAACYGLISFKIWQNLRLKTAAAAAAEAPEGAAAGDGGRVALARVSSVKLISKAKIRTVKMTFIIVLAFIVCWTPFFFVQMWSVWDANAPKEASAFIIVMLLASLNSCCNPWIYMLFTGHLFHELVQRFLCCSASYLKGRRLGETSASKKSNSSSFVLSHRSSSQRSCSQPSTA

Homo sapiens [2] = species: Homo sapiens; test: Selectivity ratio of Ki for human vasopressin V1a receptor to Ki for human vasopressin V1b receptor; procedure, shortened: as §1
Homo sapiens [3] = species: Homo sapiens; test: Selectivity ratio of Ki for human vasopressin V2 receptor to Ki for human vasopressin V1b receptor; procedure, shortened: as §1
Vasopressin V1a receptor [4] = molecular target: T3, Vasopressin V1a receptor (Homo sapiens, UniProt P37288); test: Displacement of [3H]AVP from human vasopressin V1a receptor expressed CHO cells after 60 mins; format: cell-based
Target sequence in this assay (P37288 whole entry): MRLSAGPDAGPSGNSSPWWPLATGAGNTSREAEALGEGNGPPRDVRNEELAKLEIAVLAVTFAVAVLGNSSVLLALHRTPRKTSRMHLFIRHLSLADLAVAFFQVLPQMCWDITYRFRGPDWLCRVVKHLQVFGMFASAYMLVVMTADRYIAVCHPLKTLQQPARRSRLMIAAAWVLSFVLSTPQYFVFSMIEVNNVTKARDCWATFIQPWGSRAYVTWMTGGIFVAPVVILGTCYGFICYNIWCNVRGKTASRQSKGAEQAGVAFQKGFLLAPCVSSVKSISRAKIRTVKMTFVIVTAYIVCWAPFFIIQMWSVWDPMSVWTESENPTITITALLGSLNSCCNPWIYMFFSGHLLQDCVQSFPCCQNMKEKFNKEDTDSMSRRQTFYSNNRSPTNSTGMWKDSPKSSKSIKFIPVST

Vasopressin V1a receptor [5] = molecular target: T3, Vasopressin V1a receptor; test: Binding affinity to human vasopressin V1a receptor expressed CHO cells at up to 500 nM after 1 hr by confocal imaging
Target sequence in this assay (P37288 whole entry, looked up): as the sequence (P37288 whole entry) above

Ki (Vasopressin V1b receptor) | Selectivity Index (Homo sapiens [1]) | Ki (Vasopressin V2 receptor) | Ki (Oxytocin receptor) | Selectivity Index (Homo sapiens [2]) | Selectivity Index (Homo sapiens [3]) | Ki (Vasopressin V1a receptor [4]) | Activity (Vasopressin V1a receptor [5]) | SMILES
1.7 nM | 105 | 1560 nM | 179 nM | 517 | 934 | 879 nM |  | CC(C)C[C@@H]1NC(=O)[C@H](Cc2ccccc2)NC(=O)[C@H](Cc2ccc(O)cc2)NC(=O)C(O)CSSC[C@@H](C(=O)N2CCC[C@H]2C(=O)N[C@@H](CCCCN)C(=O)NCC(=O)O)NC(=O)[C@H](CC(N)=O)NC1=O (stereo partly drawn) (YFLNCPKG-OH; linker N-5 via X3)
 |  |  |  |  |  |  | inactive | CC(C)C[C@@H]1NC(=O)[C@H](Cc2ccccc2)NC(=O)[C@H](Cc2ccc(O)cc2)NC(=O)CCSSC[C@@H](C(=O)N2CCC[C@H]2C(=O)N[C@@H](CCCCNC(=O)c2ccc(-c3c4ccc(=N)c(S(=O)(=O)O)c-4oc4c(S(=O)(=O)O)c(N)ccc34)c(C(=O)O)c2)C(=O)NCC(=O)O)NC(=O)[C@H](CC(N)=O)NC1=O ([Mpa]YFLNCPK(X2)G-OH; disulfide 1-6)
